High-throughput results from PubChem BioAssay.
Hits are enriched below; roughly 0.59% of the tested compounds scored in any of these assays.
OXTR agonist: human OXTR agonism | activation, % at 3 µM | 320,000 compounds, 0.32% hits | CHO-OTR cells, Fluo-8 calcium fluorescence; normalized: DMSO 0%, oxytocin 100% | P30559;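 active means activation above the mean of all tested compounds plus 3 SD, cutoff set per screening run, cut at about 20% in these data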;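 further: peak over basal fluorescence ratio from a 100 s FLIPR kinetic read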
TRPML3 agonist: agonists of human TRPML3 channel; HEK293 TRPML3-YFP, Fluo-8 calcium fluorescence; 100% = the carbachol control signal; 220,000 compounds, 0.29% hits; activation, % at 3 µM; AID 1448;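 active means activation above its plate's cutoff, the mean activation of the plate's test wells plus 3 SD, cut at about 12% in these data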;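 further: 0% = DMSO only wells and 100% = carbachol wells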
Target sequence (Q8TDD5 whole entry, looked up): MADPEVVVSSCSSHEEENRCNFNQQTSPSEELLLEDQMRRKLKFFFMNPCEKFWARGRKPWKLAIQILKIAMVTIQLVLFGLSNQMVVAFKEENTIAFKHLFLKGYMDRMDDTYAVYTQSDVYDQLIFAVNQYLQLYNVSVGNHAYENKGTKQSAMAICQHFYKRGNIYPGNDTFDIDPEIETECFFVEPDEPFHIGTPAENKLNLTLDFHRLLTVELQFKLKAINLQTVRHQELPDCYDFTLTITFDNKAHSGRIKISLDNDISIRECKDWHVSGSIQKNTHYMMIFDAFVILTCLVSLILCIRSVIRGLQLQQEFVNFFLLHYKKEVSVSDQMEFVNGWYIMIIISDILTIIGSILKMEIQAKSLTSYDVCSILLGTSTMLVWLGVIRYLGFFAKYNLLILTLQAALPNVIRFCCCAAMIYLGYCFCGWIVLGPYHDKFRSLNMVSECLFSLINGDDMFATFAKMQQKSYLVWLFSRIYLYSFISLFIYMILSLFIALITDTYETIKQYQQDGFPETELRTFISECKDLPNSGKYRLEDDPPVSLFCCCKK
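Material: TRPML3-YFP stable HEK293 cells | Dosing: One concentration, 3 µM nominal, 0.3% DMSO | Timing: 125 s total fluorescence read per well | Technique: Fluo-8 calcium dye fluorescence, ex 470-495, em 515-575 nm | Measure: Percent activation from peak-to-basal fluorescence ratio, scaled between DMSO and carbachol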
OXTR potentiator: human OXTR potentiation | activation, % at 3 µM | 320,000 compounds, 0.061% hits | AID 2445 | CHO-OTR cells, Fluo-8 calcium fluorescence, potentiator mode; 0% = oxytocin EC15, 100% = EC100;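 active means activation above that plate's cutoff, the mean activation of tested compounds plus 3 SD, cut at about 6.6% in these data, passing the limit was not always enough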;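 further: 100% uses oxytocin at 75 nM as the full agonist control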
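Material: human OTR in CHO cells. Compound: 3.0 µM, one dose. Timing: compound 6 min at room temperature before oxytocin, 100 s read. Evaluation: % activation of max/min ratio relative to oxytocin controls. Replication: single well per compound, singlicate. Signal: Fluo-8 calcium dye fluorescence.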
zfTRPN1 agonist: agonists of zebrafish TRPN1 channel; HEK293 zebrafish TRPN1-YFP, Fluo-8 calcium fluorescence; 100% = response to 87 µM carbachol; activation, % at 3 µM; 220,000 compounds, 0.18% hits; AID 1424;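 active means activation above its plate's cutoff, the mean activation of test wells on that plate plus 3 SD, cut at about 19% in these data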;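 further: 0% = DMSO alone and 100% = 87 µM carbachol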
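Material: zebrafish TRPN1-YFP in HEK293 cells; Doses: single test compound dose, 3 µM nominal, 0.3% DMSO; Timing: dye loading 1 h at 37 °C, then 30 min room temperature; Technique: intracellular calcium fluorescence with Fluo-8; Benchmarks: high carbachol 87 µM, low DMSO alone.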
V1aR counter: counter-screen for oxytocin receptor agonists: human V1a receptor agonists. CHO-V1R cells, Fluo-8 calcium fluorescence, agonist mode; 0% DMSO, 100% 3 nM vasopressin. activation, % at 3 µM. 320,000 compounds, 0.25% hits;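 active means activation above the mean activation of all tested compounds plus 3 SD, per screening run, cut at about 20% in these data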;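 further: signal is peak over basal fluorescence ratio across a 100 second FLIPR read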
TRPN1 counter: zebrafish TRPN1 agonism as TRPML3 agonist counter-screen. AID 1525. shares compounds with TRPML3 agonist. HEK293 zebrafish TRPN1-YFP, Fluo-8 calcium fluorescence; scaled: carbachol wells 100%, DMSO wells 0%. 310 compounds, 10% hits. activation, % at 3 µM;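 active means mean activation over replicates above a set limit taken from the earlier TRPN1 channel primary screen, cut at about 19% in these data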;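 further: 100% = carbachol and 0% = 0.3% DMSO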
TRPML3 confirm: human TRPML3 agonism, confirmation. shares compounds with TRPML3 agonist. HEK293 TRPML3-YFP, Fluo-8 calcium fluorescence; 100% set by carbachol, 0% by DMSO. activation, % at 3 µM. 310 compounds, 80% hits;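 active means activation above a set limit derived from the earlier primary screen, cut at about 12% in these data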
OXTR ag confirm: confirmation of human oxytocin receptor agonists; shares compounds with OXTR agonist; CHO-OTR cells, Fluo-8 calcium fluorescence, agonist; activation, % at 3 µM; 390 compounds, 20% hits;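 active means mean activation above about 20% derived from the earlier single-dose screen, limit read from the data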;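 further: peak over minimum fluorescence ratio per well during a 100 second FLIPR read; 0% = DMSO alone and 100% = oxytocin high control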
V1aR counter 3x: V1R agonism in triplicate, counter-screen for OXTR agonists | 390 compounds, 10% hits | CHO-V1R cells, Fluo-8 calcium fluorescence, agonist | activation, % at 3 µM | shares compounds with OXTR agonist;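 active means mean activation over triplicate exceeds the hit threshold set in the earlier primary screen, cut at about 20% in these data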;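 further: peak over basal fluorescence ratio within a 100 second read; 0% = DMSO alone and 100% = 3 nM vasopressin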
OXTR pot cf: human OXTR potentiation, confirmation; shares compounds with OXTR potentiator; CHO-OTR cells, Fluo-8 calcium fluorescence; scaled from low-dose to maximal oxytocin; activation, % at 3 µM; 180 tested, under 10 active; AID 434985;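 active means mean percent activation over triplicates above a cutoff set from solvent-only control plates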;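 further: compounds tested in the presence of an EC15 dose of oxytocin; 0% = EC15 oxytocin with DMSO and 100% = EC100 oxytocin with DMSO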
V1aR agonist cf: confirmation of human vasopressin V1a receptor agonists | shares compounds with V1aR counter | CHO-V1R cells, Fluo-8 calcium fluorescence, agonist | activation, % at 3 µM | 180 compounds, 20% hits | AID 434964;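 active means average activation exceeds primary screen hit cutoff, cut at about 21% in these data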;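 further: peak over basal fluorescence ratio during a 100 s FLIPR read; 0% = DMSO only wells and 100% = 3 nM vasopressin wells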
OXTR counter: activates oxytocin receptor in V1a agonist counter-screen | AID 434969 | shares compounds with V1aR counter | CHO-OTR cells, Fluo-8 calcium fluorescence | activation, % at 3 µM | 180 compounds, 10% hits;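 active means mean activation over three repeats above the cutoff from the earlier oxytocin receptor agonist screen, cut at about 20% in these data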;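 further: peak over minimum fluorescence ratio within a 100 second FLIPR read; 0% = DMSO only wells and 100% = oxytocin high control wells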
Starred values were filed as active, the others as inactive; x = no result given.

SMILES	OXTR agonist	TRPML3 agonist	OXTR potentiator	zfTRPN1 agonist	V1aR counter	others
CC(=O)NC(Cc1ccc(N(CCCl)CCCl)cc1)C(=O)NCC(=O)NCC(=O)O (stereo not drawn)	0.9	0.8	-9.8	-1.0	0.1
Cc1ccc2c(c1)C1CN(C)CCC1N2C(=O)Nc1cccc(Cl)c1 (stereo not drawn)	30.2*	1.6	-12.4	8.7	20.1	OXTR ag confirm=7.7;V1aR counter 3x=5.5
CCOC(=O)c1c(N)n(Cc2ccco2)c2nc3ccccc3nc12	0.9	15.4*	-1.7	4.3	0.7	TRPN1 counter=3.8;TRPML3 confirm=2.5
CCOC(=O)C(O)(c1ccc(NC(=S)NC(=O)c2ccc(Cl)cc2Cl)c(C)c1)C(F)(F)F (stereo not drawn)	32.0*	11.9*	-12.6	22.1*	34.2*
CN1CCN(c2ccc([N+](=O)[O-])c(N)c2)CC1	-0.1	0.5	-5.1	5.2	2.1
CCOC(=O)C(O)(c1ccc(NC(=S)NC(=O)c2ccc(Cl)cc2Cl)cc1)C(F)(F)F (stereo not drawn)	50.6*	6.8	-15.0	16.3	33.8*
CC/C(=N\NC(=O)c1ccccc1)c1c(O)n(C2CCCCC2)c(=O)[nH]c1=O	-1.2	x	-5.8	x	0.2
COc1cc(/C=C/[N+](=O)[O-])ccc1O	0.6	2.3	9.4	0.3	3.0
Cc1[nH]c2ccc(OC(F)(F)F)cc2c1CCNCc1cccc([N+](=O)[O-])c1	19.7*	x	-7.1	x	10.3	OXTR ag confirm=12.7;V1aR counter 3x=7.8
CCN(CC)c1ccc(/C=C/[N+](=O)[O-])cc1	41.6*	36.2*	-17.5	46.7*	72.6*
CC(C)Oc1ccc(C2(C#N)CC[N+](C)(C)CC2)cc1	-0.7	1.0	-10.7	2.8	0.7
CCOP(=O)(Oc1ccccc1)c1c([N+](=O)[O-])cc(C(F)(F)F)cc1[N+](=O)[O-] (stereo not drawn)	-0.5	x	-11.9	x	-0.5
CCOC(=O)C1CCCN(c2ccc([N+](=O)[O-])c3nonc23)C1 (stereo not drawn)	x	112.6*	x	290.9*	x
CC1CCCN(c2ccc(C(=O)N3CCC4(CC3)OCCO4)cc2[N+](=O)[O-])C1 (stereo not drawn)	0.3	-0.3	-5.1	-0.8	0.7
CCOc1cc2c(cc1OCC)-n1cccc1C(c1cc(C)c(OC)cc1C)NC2 (stereo not drawn)	2.4	x	-5.2	x	29.1*	V1aR agonist cf=0.1;OXTR counter=0.4
Nc1ccncc1Cl	0.3	0.6	1.7	-0.2	0.6
COc1ccc(CC(C)NCCC(c2ccccc2)c2ccccc2)cc1 (stereo not drawn)	21.0*	x	-18.3	x	11.8	OXTR ag confirm=9.0;V1aR counter 3x=3.8
FCCN(CCF)c1cccc(Cl)c1	1.6	0.7	-7.0	-0.2	0.1
CC1CCN(CC#CCOc2ccc(Cl)cc2)CC1	-0.8	x	-7.1	x	0.2
CCCCNC(C)Cc1ccccc1 (stereo not drawn)	0.9	x	-8.7	x	1.2
CCN1CCN(Cc2cccnc2)CC1	0.6	x	-1.1	x	0.0
COC(=O)C(O)(c1ccc(NC(=S)NC(=O)c2ccc(Cl)cc2Cl)c(C)c1)C(F)(F)F (stereo not drawn)	29.3*	3.8	-13.8	18.8	21.7*
COc1cccc(NC(=O)[C@@H](NC(=O)N2C[C@H]3C[C@@H](C2)c2cccc(=O)n2C3)C(C)C)c1	2.6	x	11.2*	x	0.0	OXTR pot cf=-0.6
COC(=O)C(O)(c1ccc(NC(=S)NC(=O)c2ccc(Cl)cc2Cl)cc1)C(F)(F)F (stereo not drawn)	19.0	3.8	-10.6	7.4	18.0
COc1cc2c(cc1OC)C13CCN4CC5=CCOC6CC(=O)N2C1C6C5CC43 (stereo not drawn) (tested in a mixture with another compound)	1.4	0.8	-1.1	-0.6	-1.2
CN1CCN(c2ccc([N+](=O)[O-])c(SCCO)c2)CC1	3.7	-0.2	11.9*	0.5	0.1	OXTR pot cf=-7.8
